An excerpt weighted towards active compounds, which were near 2.1% of everything screened.
MMP-13 inhibitor: human MMP13 inhibitors, primary screen, biochemical, FRET peptide cleavage; inhibition, % at 4 µM; hit rate 0.07% among 65,000; MMP-13 fTHP FRET cleavage, Mca fluorescence;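 active = inhibition above the mean of compound-free control plate wells plus 3 SD, cut at about 14% in these data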
SF-1 act: activators of human SF-1, primary screen, cell-based, CHO-K1, Gal4-SF-1 LBD, luciferase luminescence; hit rate 1.9% among 65,000; Steroidogenic factor 1 (Homo sapiens), Q13285; activation, % at 10 µM; CHO-K1 Gal4-SF-1 LBD luciferase reporter; % increase over DMSO SF-1-specific signal; AID 522, 2006;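 active = activation above the mean activation of all tested compounds plus 3 SD, cut at about 50% in these data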
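Compound – one dose, 10 µM compound, 1% DMSO · Test system – transient Gal4-SF-1 LBD reporter, CHO-K1 · Input – 4,000 cells in each well · Read-out basis – percent activation relative to DMSO median and mock-transfected background · Replicates – single measurement per compound · Technique – steady-glow luciferase luminescence, read after 15 min reagent incubation · Timing – 20 h compound treatment, 37 °C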
RORA act: activators of orphan receptor RORA, primary screen, cell-based, luminescence; Nuclear receptor ROR-alpha (Homo sapiens), P35398; CHO-K1 Gal4-RORA LBD luciferase reporter; percent increase over mock-subtracted basal signal; activation, % at 10 µM; hit rate 1.5% among 65,000;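 active = activation above the mean of all tested compounds plus 3 SD, cut at about 49% in these data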
MT1-MMP txn act: MT1-MMP promoter reporter activation – cell-based, luciferase luminescence, primary screen; HT1080 MT1-MMP promoter luciferase reporter, overnight; stronger effect = higher value; activation factor at 10 µM; hit rate 0.16% among 86,000; AID 750, 2007;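 active = activation factor of at least 2 for MT1-MMP transcription at 10 µM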
TNAP act mid DEA: human TNAP enzyme activators, primary screen, biochemical, luminescent, intermediate phosphate acceptor level. Alkaline phosphatase, tissue-nonspecific isozyme (Homo sapiens), P05186. purified TNAP, CDP-star luminescence, 100 mM DEA, 30 min; stronger effect = higher value; scale: 0 levamisole-inhibited, 1 vehicle-only enzyme. activation factor at 20 µM. 64,000 tested, under 10 active;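 active = activation factor of at least 2 at 20 µM, relative to controls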
A number is an active result; n = inactive; x = no result shown.

SMILES	MMP-13 inhibitor	SF-1 act	RORA act	MT1-MMP txn act	TNAP act mid DEA
CC1(C)CN=C(Nc2nc3ccccc3s2)S1	n	70	54	n	n
Cc1ccc2nc(N3CCC(C(=O)N4CCC5(CC4)OCCO5)CC3)sc2c1	n	74	n	n	n
C=C(CC1(CNP(=O)(c2ccccc2)c2ccccc2)CC1)c1ccccc1	x	x	x	2	x
COC(=O)[C@@H]1C[C@@]2(O)[C@H](O)[C@H](O)[C@H](O)C[C@H]2N1Cc1cccnc1	x	x	x	n	x
O=C(c1cc2c(s1)-c1ccccc1OC2)N1CCC2(CC1)OCCO2	n	61	54	n	n
O=C(C1CCN(c2nc3ccc(Br)cc3s2)CC1)N1CCC2(CC1)OCCO2	n	n	n	n	n
CCCc1cc2c(n1Cc1ccco1)C(C)C1CN(C(=O)c3ccccc3)C(C)(C(=O)OC)C21 (centres undefined)	x	x	x	n	x
O=P(N[C@@H](c1ccccc1)[C@@H]1C[C@H]1CO)(c1ccccc1)c1ccccc1	x	x	x	n	x
